For data set [1], the system named is A549. As to the kind of experiment: Induction of morphological changes in human A549 cells assessed as cell shrinkage at 15 uM measured after 24 hrs by scanning electron microscopic analysis. The class given is functional, cell-based.
Data set [2] in a line: Drug uptake in spleen of Balb/c nu/nu mouse xenografted with human A549 cells expressing luciferase gene at 3 mg/kg administered intratumorally measured after 6 hrs by fluorescence assay. The class given is ADME, organism-based. The following applies: in vivo, other.
In data set [3] the test system is A549. The experiment in a line: Induction of morphological changes in 3D spheroids of human A549 cells assessed as disruption of cell morphology at 30 uM treated every 2 days for 6 days measured every 3 days during compound dosing by microscopic analysis. The class given is functional, cell-based. Summed up: (§1)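 A549 3D spheroids, one per well, in 10% medium with peptide at 30 µM final. Dosed at day 0, then re-added at days 2 and 4, for 6 days total. Spheroids washed thrice, then imaged and sized at days 0, 3 and 6. Viability read by CCK-8.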

Data set [4] is described as follows: Drug uptake in heart of Balb/c nu/nu mouse xenografted with human A549 cells expressing luciferase gene at 9 mg/kg, ip measured after 6 hrs by fluorescence assay. The class given is ADME, organism-based. The following applies: in vivo.
In data set [5] the target is T1, Solute carrier family 2, facilitated glucose transporter member 1 (Homo sapiens) (UniProt P11166).
T1 sequence (whole entry): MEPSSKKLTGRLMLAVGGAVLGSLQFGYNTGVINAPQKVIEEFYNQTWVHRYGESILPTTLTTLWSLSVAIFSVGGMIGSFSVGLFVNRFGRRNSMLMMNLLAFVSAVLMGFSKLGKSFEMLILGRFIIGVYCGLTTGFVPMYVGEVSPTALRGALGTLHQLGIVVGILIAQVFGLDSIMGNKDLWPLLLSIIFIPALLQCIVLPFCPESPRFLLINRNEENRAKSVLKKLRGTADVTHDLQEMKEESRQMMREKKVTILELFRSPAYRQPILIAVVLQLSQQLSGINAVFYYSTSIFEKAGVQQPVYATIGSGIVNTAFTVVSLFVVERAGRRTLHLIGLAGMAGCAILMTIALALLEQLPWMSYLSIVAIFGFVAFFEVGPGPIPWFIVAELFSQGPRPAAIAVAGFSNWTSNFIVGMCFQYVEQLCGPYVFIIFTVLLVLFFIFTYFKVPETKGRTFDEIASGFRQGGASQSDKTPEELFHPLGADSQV
As to the kind of experiment: Binding affinity to GLUT1 in human A549 cells assessed as cytotoxicity by measuring LDH release at 12.5 uM measured after 2 hrs relative to control. The data set is classed as cell-based. The method, boiled down:
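A549 cells at 2×10^3/well, allowed to adhere overnight, then exposed to peptide over a concentration series for 2 h. LDH release measured with a kit, absorbance at 490 nm. 1% Triton X-100 taken as 100% release; n=3.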

The subject of data set [6] is A549. The experiment in a line: Induction of apoptosis in human A549 cells assessed as appearance of apoptotic bodies at 15 uM measured after 24 hrs by scanning electron microscopic analysis. The class given is functional, cell-based.
For data set [7], the system named is A549. The experiment in a line: Induction of mitochondrial membrane disruption in human A549 cells assessed as increase in cytochrome C level in cytoplasm at 15 uM measured after 24 hrs by immunofluorescence assay. The data set is classed as functional, cell-based. The method, boiled down:
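A549 cells given 15 µM peptide for 24 h, permeabilized 2 min with 0.5% Triton X-100 and blocked 30 min in 10% sheep serum/PBS. Anti-CytC (1:100) applied 2 h at RT, then fluorescent goat anti-mouse secondary (1:200) for 1 h. Confocal imaging; untreated cells served as control.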

Data set [8] relates to A549. The experiment in a line: Induction of apoptosis in human A549 cells assessed as early apoptotic cells at 8 uM measured after 4 hrs by Annexin V-FITC/propidium iodide staining-based flow cytometry (reference value: 0.39%). The class given is functional. The method, boiled down: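 A549 cells grown 24 h, trypsinized, then resuspended in medium with 8 µM peptide for 4 h at 37 °C. Cells washed with cold PBS, stained with Annexin V-FITC/PI, and analysed by flow cytometry.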

In data set [9] the target is T1, Solute carrier family 2, facilitated glucose transporter member 1 (Homo sapiens). As to the kind of experiment: Binding affinity to GLUT1 in human A549 cells assessed as cytotoxicity by measuring reduction in cell viability at 15 uM by trypan blue staining-based assay. The method, boiled down:
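A549 cells stained with trypan blue after peptide treatment at 15 µM. Dead cells appear blue and live cells unstained; live cells were counted.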

For data set [10], the system named is HEK-293T. The experiment in a line: Cytotoxicity against HEK293T cells assessed as reduction in cell viability measured after 24 hrs by CCK8 assay. The following applies: Homo sapiens, HEK-293T. The class given is cell-based, Homo sapiens. The method, boiled down:
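Cells (A549, H460, H1437, PC-3, HGC-27, MDA-MB-231, HEK-293T, L-02) seeded at about 2×10^3/well and grown overnight. Treated 24 h with a peptide concentration series in serum-free medium. Viability by CCK-8; IC50 taken as 50% inhibition versus untreated cells. Average of three experiments, each in triplicate.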

A short description of data set [11]: Drug uptake in spleen of Balb/c nu/nu mouse xenografted with human A549 cells expressing luciferase gene at 9 mg/kg, ip measured after 6 hrs by fluorescence assay. The following applies: in vivo. The data set is classed as ADME, organism-based.
Data set [12] can be described thus: Drug uptake in liver of Balb/c nu/nu mouse xenografted with human A549 cells expressing luciferase gene at 3 mg/kg administered intratumorally measured after 6 hrs by fluorescence assay. The data set is classed as ADME, organism-based. To be noted: in vivo, other.
Data set [13] is described as follows: Toxicity in Balb/c nu/nu mouse xenografted with human A549 cells expressing luciferase gene assessed as change in body weight at 9 mg/kg, ip administered every 2 days for seven times measured on day 14. To be noted: in vivo, 48 h. The data set is classed as organism-based. The method, boiled down:
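Male BALB/c nu/nu mice, 4–6 weeks old, carrying subcutaneous A549-luciferase tumours (right back, cells in sterile PBS), dosed at a tumour size of 100–200 mm³; five per group, PBS controls. Two regimens: 9 mg/kg i.p. (200 µL) every other day ×7, ended day 14; or 3 mg/kg intratumoral (100 µL) every 3 days ×4, ended day 12. Body weight was monitored throughout.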

Data set [14] has as its system A549. The experiment in a line: Induction of morphological changes in 3D spheroids of human A549 cells assessed as reduction in spheroid volume at 30 uM treated every 2 days for 6 days measured every 3 days during compound dosing by microscopic analysis. The data set is classed as functional, cell-based. Summed up: as §1
The test system of data set [15] is A549. As to the kind of experiment: Induction of morphological changes in 3D spheroids of human A549 cells assessed as dissociation of 3D structure at 30 uM treated every 2 days for 6 days measured every 3 days during compound dosing by microscopic analysis. The class given is functional, cell-based. The method, boiled down:
as §1

The nature of data set [16]: Drug uptake in liver of Balb/c nu/nu mouse xenografted with human A549 cells expressing luciferase gene at 9 mg/kg, ip measured after 6 hrs by fluorescence assay. The data set is classed as ADME, organism-based. The following applies: in vivo.
Data set [17] has as its system A549. As to the kind of experiment: Induction of morphological changes in 3D spheroids of human A549 cells assessed as cell shrinkage at 30 uM treated every 2 days for 6 days measured every 3 days during compound dosing by microscopic analysis. The data set is classed as functional, cell-based. Summed up:
as §1

Data set [18] relates to A549. As to the kind of experiment: Antitumor activity against human A549 cells expressing luciferase gene xenografted in Balb/c nu/nu mouse assessed as reduction in tumor volume at 3 mg/kg administered intratumorally every 3 days for four times measured on day 12 by bioluminescent imaging analysis. The class given is functional, organism-based. Summed up: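 Male BALB/c nu/nu mice, 4-6 weeks old, with subcutaneous A549-luciferase xenografts. Treatment began when tumors reached 100-200 mm³, five per group. Peptide was injected intratumorally at 3 mg/kg in 100 µL every 3 days for 4 doses; 100 µL PBS was the control. Bioluminescent imaging on day 12, with tumor size and body weight monitored.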

The record followed here is ChEMBL document CHEMBL4334452, “Monosaccharide Analogues of Anticancer Peptide R-Lycosin-I: Role of Monosaccharide Conjugation in Complexation and the Potential of Lung Cancer Targeting and Therapy” (J Med Chem, 2019).

Active and inactive are the calls of the source. The rule behind the calls is not given here. *1 amine or outer side, *2 acyl side, *3 side chain or, on linkers, in order; H or OH if unused. Where a SMILES comes first, the peptide text is derived from it. The star is where a group is joined. NH(CH2)3O(βDGlc) = OC[C@H]1O[C@@H](OCCCN*)[C@H](O)[C@@H](O)[C@@H]1O; Glutaryl = O=C(CCCC(=O)[*:2])[*:1]

In the case of `CC[C@H](C)[C@H](NC(=O)[C@H](Cc1ccccc1)NC(=O)[C@H](CCCNC(=N)N)NC(=O)[C@H](C)NC(=O)[C@@H](NC(=O)[C@H](CO)NC(=O)[C@H](CCCNC(=N)N)NC(=O)[C@H](CCSC)NC(=O)[C@H](C)NC(=O)[C@H](CCCNC(=N)N)NC(=O)[C@H](Cc1ccccc1)NC(=O)[C@H](Cc1c[nH]c2ccccc12)NC(=O)CNC(=O)[C@@H](N)CCCNC(=N)N)[C@@H](C)CC)C(=O)N[C@@H](C)C(=O)N[C@@H](CCCNC(=N)N)C(=O)N[C@@H](CCC(=O)O)C(=O)N[C@@H](CCCNC(=N)N)C(=O)N[C@@H](CC(C)C)C(=O)N[C@@H](CCCNC(=N)N)C(=O)N[C@@H](CCC(=O)O)C(=O)N[C@@H](Cc1cnc[nH]1)C(=O)N[C@@H](CC(C)C)C(=O)O` (H-RGWFRAMRSIARFIARERLREHL-OH), the result in data set [1], in [3], in data set [6], in data set [7], in data set [9] and in data set [14] was Active. In addition, the result in data set [15], in data set [17] and in data set [18] was Active. Also, the Drug uptake entry in data set [2], in [4], in data set [11], in [12] and in data set [16] was “Active” in each case. Besides, the results for the Activity in [5], in [8] and in [13] were greater than 30%, 0.63% and “Non-Toxic”, respectively. For the same compound, the IC50 in data set [10] is 25.8 µM.
Take `CC[C@H](C)[C@H](NC(=O)[C@H](Cc1ccccc1)NC(=O)[C@H](CCCNC(=N)N)NC(=O)[C@H](C)NC(=O)[C@@H](NC(=O)[C@H](CO)NC(=O)[C@H](CCCNC(=N)N)NC(=O)[C@H](CCSC)NC(=O)[C@H](C)NC(=O)[C@H](CCCNC(=N)N)NC(=O)[C@H](Cc1ccccc1)NC(=O)[C@H](Cc1c[nH]c2ccccc12)NC(=O)CNC(=O)[C@H](CCCNC(=N)N)NC(=O)CCCC(=O)NCCCO[C@@H]1O[C@H](CO)[C@@H](O)[C@H](O)[C@H]1O)[C@@H](C)CC)C(=O)N[C@@H](C)C(=O)N[C@@H](CCCNC(=N)N)C(=O)N[C@@H](CCC(=O)O)C(=O)N[C@@H](CCCNC(=N)N)C(=O)N[C@@H](CC(C)C)C(=O)N[C@@H](CCCNC(=N)N)C(=O)N[C@@H](CCC(=O)O)C(=O)N[C@@H](Cc1cnc[nH]1)C(=O)N[C@@H](CC(C)C)C(=O)O` ({NH(CH2)3O(βDGlc)-Glutaryl}-RGWFRAMRSIARFIARERLREHL-OH): the outcome in [1], in [3], in data set [6], in data set [7], in data set [9] and in [14] was Active. Also, the result in data set [15], in data set [17] and in data set [18] was Active. The Drug uptake entry in data set [2], in [4], in [11], in data set [12] and in data set [16] was “Active” in each case. Also, the Activity is greater than 30% in [5], 1.1% in [8] and “Non-Toxic” in data set [13]. For the same compound, in [10], the IC50 was 37.4 µM.
